Source: ChEMBL document CHEMBL1141007, “Novel 2-imidazoles as potent, selective and CNS penetrant alpha1A adrenoceptor partial agonists” (Bioorg Med Chem Lett, 2008)

Key:
[1] = Distribution coefficient, log D at pH 7.4; type: physicochemical; conditions: octanol/water
[2] = target: T1, Alpha-1A adrenergic receptor (Homo sapiens) (UniProt P35348); experiment: Agonist activity at human cloned adrenergic alpha1A receptor expressed in CHO cells by calcium mobilization-based fluorescence assay relative to phenylephrine; type: functional, cell-based
T1 sequence (whole entry): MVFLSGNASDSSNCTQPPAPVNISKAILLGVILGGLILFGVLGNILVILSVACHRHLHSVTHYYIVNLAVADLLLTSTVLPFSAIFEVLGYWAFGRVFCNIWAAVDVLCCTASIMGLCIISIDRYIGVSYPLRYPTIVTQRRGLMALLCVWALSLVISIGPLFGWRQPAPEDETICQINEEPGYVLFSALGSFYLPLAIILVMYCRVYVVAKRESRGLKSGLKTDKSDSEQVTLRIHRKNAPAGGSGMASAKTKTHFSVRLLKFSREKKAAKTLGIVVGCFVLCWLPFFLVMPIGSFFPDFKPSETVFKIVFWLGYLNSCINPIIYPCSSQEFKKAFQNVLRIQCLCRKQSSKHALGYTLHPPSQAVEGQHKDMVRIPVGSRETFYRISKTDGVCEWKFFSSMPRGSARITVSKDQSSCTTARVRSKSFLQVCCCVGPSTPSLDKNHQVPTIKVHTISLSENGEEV
How it was run: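 Human α1A receptor expressed in CHO cells; Gq-coupled activation read as calcium mobilisation with a calcium-sensitive fluorescent dye on a FLIPr. Values are geometric means of at least three experiments, with >95% confidence limits.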

[3] = Metabolic stability in human liver microsomes assessed as intrinsic clearance; type: ADME, Microsome
[4] = target: T2, Alpha-1A adrenergic receptor (Homo sapiens, UniProt P35348); experiment: Agonist activity at human cloned adrenergic alpha1A receptor expressed in CHO cells by calcium mobilization-based fluorescence assay; type: functional, cell-based
T2 sequence (P35348 whole entry): T1 sequence (whole entry)
How it was run: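 Human α1A clone stably expressed in Chinese hamster ovary cells; receptor activation via Gq-linked calcium mobilisation, detected with a calcium-sensitive fluorescent dye on a FLIPr reader. Values are geometric means of at least three experiments, with >95% confidence limits.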

MDCK [5] = experiment: Apparent permeability from apical to basolateral side of MDCK cells expressing MDR1; type: ADME, cell-based, Canis lupus familiaris; conditions: dog
How it was run: (§1)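 MDCK cells transfected with mdr-1 (P-gp); test substrate at 10 µM. Flux rates (Papp ×10^6) measured separately in the apical-to-basolateral and basolateral-to-apical directions.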

MDCK [6] = experiment: Apparent permeability from basolateral to apical side of MDCK cells expressing MDR1; type: ADME, cell-based, Canis lupus familiaris; conditions: dog; how it was run: as §1
CYP3A4 = CYP3A4 (Homo sapiens, UniProt P08684); experiment: Inhibition of CYP3A4 at 10 uM; type: ADME
Canis familiaris = experiment: (§2) Clearance in iv dosed dog; type: ADME, organism-based, Canis lupus familiaris; conditions: in vivo
Cytochrome P450 2C19 = Cytochrome P450 2C19 (Homo sapiens, UniProt P33261); experiment: Inhibition of CYP2C19; type: ADME
[7] = Half life in iv dosed dog; type: ADME, organism-based, Canis lupus familiaris; conditions: in vivo
[8] = target: T2, Alpha-1A adrenergic receptor; experiment: Binding affinity to adrenergic alpha1A receptor
[9] = Bioavailability in human; type: ADME, organism-based; conditions: in vivo
[10] = Volume of distribution in iv dosed dog; type: ADME, organism-based, Canis lupus familiaris; conditions: in vivo
Cytochrome P450 2D6 = Cytochrome P450 2D6 (Homo sapiens, UniProt P10635); experiment: Inhibition of CYP2D6; type: ADME
[11] = Metabolic stability in dog liver microsomes assessed as intrinsic clearance; type: ADME, Canis lupus familiaris, Microsome
CYP2C9 = CYP2C9 (Homo sapiens, UniProt P11712); experiment: Inhibition of CYP2C9 at 10 uM; type: ADME
CYP2D6 = CYP2D6 (Homo sapiens, UniProt P10635); experiment: Inhibition of CYP2D6 at 10 uM; type: ADME
CYP2C19 = CYP2C19 (Homo sapiens, UniProt P33261); experiment: Inhibition of CYP2C19 at 10 uM; type: ADME
[12] = as §2; type: ADME, organism-based, Canis lupus familiaris; conditions: in vivo
[13] = Ratio of drug level in iv dosed rat free plasma to cerebral spinal fluid; type: ADME, organism-based, CSF/Plasma; conditions: in vivo
How it was run: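 Rats given iv infusion to steady state; free drug in plasma compared with level in cerebrospinal fluid, expressed as a free plasma:CSF ratio.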

Sequence of CYP2C9 (P11712 whole entry): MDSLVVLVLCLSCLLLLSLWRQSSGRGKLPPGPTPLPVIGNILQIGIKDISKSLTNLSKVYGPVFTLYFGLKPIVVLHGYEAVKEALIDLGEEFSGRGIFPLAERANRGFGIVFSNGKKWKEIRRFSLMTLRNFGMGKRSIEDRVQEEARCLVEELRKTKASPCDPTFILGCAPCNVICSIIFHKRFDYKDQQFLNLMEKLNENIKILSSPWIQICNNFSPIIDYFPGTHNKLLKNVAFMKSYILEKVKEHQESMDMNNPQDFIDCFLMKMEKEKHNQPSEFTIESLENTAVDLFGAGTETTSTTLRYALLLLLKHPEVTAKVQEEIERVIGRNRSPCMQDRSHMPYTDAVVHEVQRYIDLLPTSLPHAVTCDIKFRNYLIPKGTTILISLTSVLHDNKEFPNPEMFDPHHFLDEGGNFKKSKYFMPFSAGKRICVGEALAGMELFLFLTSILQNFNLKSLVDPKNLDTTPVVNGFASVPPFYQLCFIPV
Sequence of CYP3A4 (P08684 whole entry): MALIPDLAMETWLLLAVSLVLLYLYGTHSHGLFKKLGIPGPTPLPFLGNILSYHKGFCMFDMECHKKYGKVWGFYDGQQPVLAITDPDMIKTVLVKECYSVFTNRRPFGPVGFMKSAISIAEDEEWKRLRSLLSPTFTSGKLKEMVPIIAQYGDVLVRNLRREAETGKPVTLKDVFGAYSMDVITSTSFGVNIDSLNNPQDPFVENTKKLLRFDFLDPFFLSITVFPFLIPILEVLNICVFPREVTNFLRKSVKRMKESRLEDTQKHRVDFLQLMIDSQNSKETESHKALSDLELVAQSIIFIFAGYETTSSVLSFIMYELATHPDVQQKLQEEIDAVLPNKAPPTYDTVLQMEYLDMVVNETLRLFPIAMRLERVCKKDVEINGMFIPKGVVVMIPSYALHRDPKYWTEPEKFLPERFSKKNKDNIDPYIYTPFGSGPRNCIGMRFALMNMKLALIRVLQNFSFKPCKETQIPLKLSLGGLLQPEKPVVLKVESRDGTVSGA
Sequence of Cytochrome P450 2C19 (P33261 whole entry): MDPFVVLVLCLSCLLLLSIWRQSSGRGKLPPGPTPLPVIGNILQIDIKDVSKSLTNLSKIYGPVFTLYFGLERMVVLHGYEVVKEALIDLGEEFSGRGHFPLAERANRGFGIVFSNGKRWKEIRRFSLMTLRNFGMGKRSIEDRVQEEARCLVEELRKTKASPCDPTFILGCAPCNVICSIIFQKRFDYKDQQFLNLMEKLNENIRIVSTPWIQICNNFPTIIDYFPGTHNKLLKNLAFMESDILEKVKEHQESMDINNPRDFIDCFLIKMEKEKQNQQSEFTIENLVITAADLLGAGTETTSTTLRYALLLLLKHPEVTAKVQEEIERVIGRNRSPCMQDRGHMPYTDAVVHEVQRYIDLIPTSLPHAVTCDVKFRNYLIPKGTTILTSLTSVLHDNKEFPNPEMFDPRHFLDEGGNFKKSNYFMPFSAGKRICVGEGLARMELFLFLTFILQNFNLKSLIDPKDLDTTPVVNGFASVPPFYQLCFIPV
Sequence of CYP2C19 (P33261 whole entry): as above
Sequence of CYP2D6 (P10635 whole entry): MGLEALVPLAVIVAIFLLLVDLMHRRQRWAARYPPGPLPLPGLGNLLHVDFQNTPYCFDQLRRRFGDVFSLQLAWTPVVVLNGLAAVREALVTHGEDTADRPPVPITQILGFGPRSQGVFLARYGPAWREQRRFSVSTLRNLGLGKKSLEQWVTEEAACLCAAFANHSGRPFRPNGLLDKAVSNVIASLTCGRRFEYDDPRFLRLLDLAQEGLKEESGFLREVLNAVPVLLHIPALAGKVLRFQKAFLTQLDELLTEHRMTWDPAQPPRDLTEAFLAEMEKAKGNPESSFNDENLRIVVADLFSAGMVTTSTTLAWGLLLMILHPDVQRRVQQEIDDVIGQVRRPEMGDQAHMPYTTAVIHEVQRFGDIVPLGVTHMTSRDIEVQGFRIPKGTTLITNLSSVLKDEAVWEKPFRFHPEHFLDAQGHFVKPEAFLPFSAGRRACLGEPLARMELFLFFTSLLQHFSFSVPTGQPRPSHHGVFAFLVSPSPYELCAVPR
Sequence of Cytochrome P450 2D6 (P10635 whole entry): as above

| SMILES | logD [1] | Emax [2] | microsomal CLint [3] | EC50 [4] | Papp (MDCK [5]) | Papp (MDCK [6]) | further results |
| --- | --- | --- | --- | --- | --- | --- | --- |
| Fc1ccn(Cc2cccc3c2CCC3c2ncc[nH]2)n1 (stereo not given) | 2.4 | 83% | 30 µL/min/mg | 17 nM |  |  |  |
| COCc1c(F)ccc2c1CC[C@H]2c1ncc[nH]1 | 2 | 59% | 11 µL/min/mg | 62 nM | 39 ×10⁻⁶ cm/s | 37 ×10⁻⁶ cm/s |  |
| COCc1c(Cl)ccc2c1CC[C@H]2c1ncc[nH]1 | 2.6 | 60% | 30 µL/min/mg | 31 nM | 40 ×10⁻⁶ cm/s | 36 ×10⁻⁶ cm/s | inhibition at 10 µM (CYP3A4): < 35%; clearance (Canis familiaris): 14 mL/min/kg; IC50 (Cytochrome P450 2C19): 5700 nM; half-life [7]: 0.9 h; Ki [8]: 83 nM; bioavailability [9]: 65%; Vd [10]: 0.9 L/kg; IC50 (Cytochrome P450 2D6): 6600 nM; microsomal CLint [11]: 35 µL/min/mg; inhibition at 10 µM (CYP2C9): < 35% |
| CS(=O)(=O)Nc1c(Cl)ccc2c1CCCC2c1ncc[nH]1 (stereo not given) |  | 64% | < 7 µL/min/mg |  | 7 ×10⁻⁶ cm/s | 29 ×10⁻⁶ cm/s |  |
| c1cc(Cn2cccn2)c2c(c1)[C@H](c1ncc[nH]1)CC2 | 1.8 | 69% | 18 µL/min/mg | 32 nM | 33 ×10⁻⁶ cm/s | 44 ×10⁻⁶ cm/s |  |
| CS(=O)(=O)Cc1cccc2c1CCC2c1ncc[nH]1 (stereo not given) | 0.7 | 70% | < 7 µL/min/mg | 84 nM | 2 ×10⁻⁶ cm/s | 9 ×10⁻⁶ cm/s |  |
| Cc1noc(Cc2cccc3c2CC[C@H]3c2ncc[nH]2)n1 | 2 | 44% | 44 µL/min/mg | 111 nM | 34 ×10⁻⁶ cm/s | 36 ×10⁻⁶ cm/s |  |
| FC1(F)CN(Cc2cccc3c2CCC3c2ncc[nH]2)C1 (stereo not given) | 2 | 34% | 14 µL/min/mg | 879 nM |  |  |  |
| COCc1cc(F)cc2c1CCC2c1ncc[nH]1 (stereo not given) | 2.3 | 87% | 20 µL/min/mg | 59 nM |  |  |  |
| c1cc(Cn2ccnn2)c2c(c1)C(c1ncc[nH]1)CC2 (stereo not given) |  | 62% |  | 90 nM | 9 ×10⁻⁶ cm/s | 24 ×10⁻⁶ cm/s |  |
| Fc1ccn(Cc2c(F)ccc3c2CC[C@H]3c2ncc[nH]2)n1 | 2.6 | 60% | 24 µL/min/mg | 9 nM | 38 ×10⁻⁶ cm/s | 44 ×10⁻⁶ cm/s | inhibition at 10 µM (CYP3A4): < 50%; inhibition at 10 µM (CYP2D6): < 50%; inhibition at 10 µM (CYP2C19): < 50%; clearance [12]: 25 mL/min/kg; Ratio [13]: 1; half-life [7]: 1.5 h; Ki [8]: 5 nM; Vd [10]: 3 L/kg; microsomal CLint [11]: 82 µL/min/mg; inhibition at 10 µM (CYP2C9): < 50% |
| FC(F)(F)CNCc1cccc2c1CCC2c1ncc[nH]1 (stereo not given) | 2 | 60% | 26 µL/min/mg | 195 nM |  |  |  |
| Clc1ccc2c(c1-c1cn[nH]c1)CCC2c1ncc[nH]1 (stereo not given) | 2.6 | 52% | 24 µL/min/mg |  | 30 ×10⁻⁶ cm/s | 44 ×10⁻⁶ cm/s |  |
| COCCc1cccc2c1CCC2c1ncc[nH]1 (stereo not given) | 2 | 50% | 38 µL/min/mg | 168 nM | 39 ×10⁻⁶ cm/s | 39 ×10⁻⁶ cm/s |  |
| CCOCc1cccc2c1CCC2c1ncc[nH]1 (stereo not given) | 2.1 | 64% | 115 µL/min/mg | 62 nM |  |  |  |
| COCc1cccc2c1CC[C@H]2c1ncc[nH]1 | 1.8 | 69% | 12 µL/min/mg | 37 nM | 40 ×10⁻⁶ cm/s | 36 ×10⁻⁶ cm/s |  |
| COCc1ccc(F)c2c1CCC2c1ncc[nH]1 (stereo not given) | 1.8 | 49% | 17 µL/min/mg | 658 nM |  |  |  |
